Only some compounds are listed: those with a hit (about 1.8% of all), similar ones and a draw of the others.
proCasp3 act = activators of human procaspase-3 D3A mutant, primary screen, biochemical, absorbance, PC-3 D3A mutant, single concentration | Caspase-3 (Homo sapiens), P42574 | recombinant procaspase-3 D3A, Ac-DEVD-pNA absorbance 405 nm | activation, % at 8.5 µM | actives 0.11% (n = 330,000) | AID 463141, 2010;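 active = activation above the mean of all tested compounds plus 3 SD, cut at about 21% in these data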
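Compound: 8.5 µM single point, 0.8% DMSO / Material: Autoprocessing-dead procaspase-3 D3A mutant enzyme / Timing: 1 h preincubation plus 2 h reaction at 25 °C / Medium: Zinc-free HEPES/NaCl buffer with 0.01% Triton X-100 at pH 7.4 / Technique: 405 nm absorbance of p-nitroaniline, reads at 0 and 120 min / Repeats: one well per compound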
Apaf1 inhib = inhibitors of human Apaf-1 apoptosome, primary screen, biochemical, DEVD-Rh110 fluorescence, uHTS | Apoptotic protease-activating factor 1 (Homo sapiens), O14727 | reconstituted apoptosome caspase-3 activity | inhibition, % at 20 µM | actives 0.71% (n = 330,000); active = inhibition of at least 40% at 20 µM
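System: Apoptosome proteins | Medium: Hepes pH 7.5 with detergent and BSA | Also added: Cytochrome c trigger plus (Z-DEVD)2-Rh110 caspase-3 substrate | Incubation: 30 min compound preincubation, 50 min activation, room temperature | Detection: Rhodamine 110 fluorescence at Ex 480/Em 540 nm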
GSTO1 counter = inhibitors of recombinant GSTO1, primary screen, counter-screen for RBBP9 inhibitor project, biochemical, fluorescence polarization | activity-based probe fluorescence polarization | inhibition, % at 5.96 µM | actives 1.1% (n = 300,000) | AID 1974, 2009;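 active = inhibition above the campaign mean inhibition plus 3 SD, cut at about 35% in these data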
EBNA-1 inhibitor = EBNA-1 DNA-binding inhibitors, primary screen, biochemical, fluorescence polarization | inhibition, % at 14.8 µM | actives 0.34% (n = 300,000) | AID 1950, 2009; in the data active = inhibition above about 28%
ZTA counter = blocks Epstein-Barr virus ZTA, an EBNA-1 counter-screen; P03206; ZTA-DNA binding, fluorescence polarization; inhibition, % at 11 µM; actives 0.15% (n = 320,000); AID 2234; in the data active = inhibition above about 33%
proCasp7 act = procaspase-7 activators, primary screen, counter-screen for procaspase-3 activator project, biochemical, absorbance, HTS, human; Caspase-7 (Homo sapiens), P55210; recombinant procaspase-7, Ac-DEVD-pNA absorbance 405 nm; D23A/D198A/D206A triple mutant, cannot self-cleave; scale: DMSO 0, 5 µM enzyme 100; activation, % at 8.5 µM; actives 0.093% (n = 330,000); AID 463210, 2010;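 active = percent activation above the screen-wide mean plus 3 SD, cut at about 25% in these data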
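signal = Epi-absorbance of released pNA at 405 nm, two timepoints | assay system = Uncleavable procaspase-7 mutant enzyme | reagent = Ac-DEVD-pNA substrate, 400 µM as added | times = 1 h enzyme–compound preincubation and 2 h substrate reaction, both 25 °C | benchmarks = low DMSO alone, high DMSO plus 5 µM PC-7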
GSTO1 confirm = GSTO1 inhibitor hit confirmation, counter-screen for RBBP9 inhibitor project, biochemical, fluorescence polarization, triplicate | shares compounds with GSTO1 counter | recombinant GSTO1, probe fluorescence polarization | inhibition, % at 5.96 µM | actives 54% (n = 2,400) | AID 2176, 2009;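 active = inhibition above the primary screen's cutoff, its mean inhibition plus 3 SD, cut at about 35% in these data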;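 note: loss of polarization as inhibitors block binding of rhodamine sulfonate ester activity probe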
A number is an active result; 0 = inactive; - = no result shown.

SMILES	proCasp3 act	Apaf1 inhib	GSTO1 counter	EBNA-1 inhibitor	ZTA counter	proCasp7 act	GSTO1 confirm
CN(CC(=O)Nc1ccccc1Cl)C(=O)COC(=O)c1ccc([N+](=O)[O-])s1	0	0	-	-	-	0	-
Cc1nn(-c2ccccc2)c2c1C(c1ccco1)C(C#N)=C(N)O2 (configuration not stated)	0	0	41	0	0	0	0
c1ccc(-c2ccc(C3=Nn4c(Cn5nnc6ccccc65)nnc4SC3)cc2)cc1	0	0	56	0	0	0	0
Cc1ccc(OCC(=O)Nc2sc3c(c2C#N)CC(C)(C)NC3(C)C)cc1	0	0	0	0	0	0	-
Cc1[nH]n(-c2ccccc2)c(=O)c1N=Nc1ccccc1C(=O)O	0	0	41	0	0	0	0
COc1ccc2sc(-c3ccc(SC)cc3)c(-c3ccc(O)cc3)c2c1	0	0	-	-	-	0	-
Cc1cccc(-n2nnnc2SCC(=O)c2cc(C)n(CC3CCCO3)c2C)c1 (configuration not stated)	0	0	0	0	0	0	-
CN1c2ccccc2N(C)C1(C)c1ccccc1	0	-	50	0	0	0	0
CN(C)c1cccc2c1c(NC(=O)Nc1ccc(F)cc1F)nn2C	0	0	0	0	0	0	-
CC(C)Cn1c(SC(C)C(=O)NCC2CCCO2)nc2ccc(Cl)cc2c1=O (configuration not stated)	0	0	-	-	0	0	-
N#CC(=C=[N-])c1nc2ccccc2nc1-[n+]1cccc(NC(=O)c2ccccc2)c1	0	0	59	0	0	0	0
COc1ccc(OCc2nc3ccc(S(=O)(=O)Nc4ccccc4Cl)cc3[nH]2)cc1	0	0	0	0	0	0	-
COc1ccccc1CCC(=O)N1CCN(S(=O)(=O)c2cc(C(F)(F)F)ccc2Cl)CC1	0	0	-	-	0	0	-
N#CC(=C=[N-])c1nc2ccccc2nc1-[n+]1cccc(NC(=O)c2ccc(F)cc2)c1	0	0	59	0	0	0	0
O=C1CCCC2=C1C(c1ccc(O)c(O)c1)Nc1ccc3ccccc3c12 (configuration not stated)	0	0	67	0	0	0	0
COc1ccc(S(=O)(=O)N(C)C[C@H]2Oc3ccc(NC(=O)Cc4cn(C)c5ccccc45)cc3C(=O)N([C@@H](C)CO)C[C@@H]2C)cc1	0	0	-	-	-	0	-
CN1CCc2cccc3c2C1Cc1ccc(O)c(O)c1-3 (configuration not stated)	0	50	93	0	0	0	0
CN(Cc1ccccc1)S(=O)(=O)c1ccc(N2CCCC2=O)cc1	0	0	-	-	0	0	-
CCOc1cccc(C=Nc2cc(C)cc(C)c2O)c1O	0	0	45	0	0	0	0
COc1ccc(OC)c(-c2c3cc(O)c(=O)cc-3oc3cc(O)c(O)cc23)c1	0	-	50	0	0	0	73
Cc1ccc(-n2nc3cc(C)c(N)cc3n2)cc1	0	0	0	0	0	0	-
Cc1ccc(/C=C2\SC(=S)N(/N=C/c3cc([N+](=O)[O-])ccc3O)C2=O)o1	0	0	50	0	0	0	43
COc1ccc(N2CCN(c3ccc(NC(=O)/C=C\C(=O)O)cc3)CC2)cc1	0	0	74	0	0	0	0
Cc1ccc[n+](CC(=O)Nc2ccc([N+](=O)[O-])cc2)c1	0	0	91	0	0	0	95
O=C(NCCOc1ccccc1)C1CCC(=O)N(CCCN2CCCC2=O)C1 (configuration not stated)	0	0	0	0	0	0	-
SMILES	proCasp3 act	Apaf1 inhib	GSTO1 counter	EBNA-1 inhibitor	ZTA counter	proCasp7 act	GSTO1 confirm
COc1ccc(N2CCN(C(=O)CN3c4cccc5cccc(c45)S3(=O)=O)CC2)cc1	0	0	-	-	-	0	-
CC(C)(C)c1cc[n+](C2=C([O-])c3ccccc3C(=O)/C2=N\S(=O)(=O)c2cccs2)cc1	0	0	80	0	0	0	89
O=S(=O)(c1cc(O)ccc1O)c1cccc2c(S(=O)(=O)c3cc(O)ccc3O)cccc12	0	0	64	0	0	0	0
CCN(CC(=O)Nc1c(F)cccc1F)C(=O)/C=C/c1ccc2ccccc2n1	0	0	62	0	0	0	0
CCOC(=O)c1ccc(NC(=O)C(C)N2C(=O)c3ccccc3C2=O)cc1 (configuration not stated)	0	0	0	0	0	0	-
CCOc1cc(CNc2ccc(O)cc2)ccc1OCc1ccc(Cl)cc1Cl	0	94	87	0	0	0	0
O=C(NCC(c1ccco1)N1CCCCC1)c1ccc([N+](=O)[O-])s1 (configuration not stated)	0	0	-	-	-	0	-
O=C(CNC(=O)c1ccco1)N=Nc1c(O)[nH]c2ccc([N+](=O)[O-])cc12	0	0	50	0	0	0	62
CCOc1ccc(NC(=O)C2C(C(=O)O)C3(Cl)C(Cl)=C(Cl)C2(Cl)C3(Cl)Cl)cc1 (configuration not stated)	0	0	44	0	0	0	0
COc1cc(/C=C2\C(=O)N(c3ccc(NC(C)=O)cc3)N=C2c2ccccc2)ccc1O	0	0	76	0	0	0	0
COc1cc(C2C(C#N)=C(N)Oc3c2c(-c2ccccc2)nn3-c2ccccc2)cc(OC)c1OC (configuration not stated)	0	0	52	0	0	0	0
CC(C)[C@H](NC(=O)c1ccc(F)cc1)C(=O)N(C)Cc1cccs1	0	0	-	-	0	0	-
O=[N+]([O-])c1ccccc1C1Nc2cccc3cccc(c23)N1	0	0	49	0	0	0	0
O=C(OCC(=O)N1CCCc2ccccc21)c1cccc(S(=O)(=O)N2CCOCC2)c1	0	0	0	0	0	0	-
COc1cc(S(=O)(=O)N2CCOCC2)ccc1NC(=O)COC(=O)c1ccc(Cl)nc1	0	0	-	-	-	0	-
CCN(CC)CCNC(=O)c1nn(-c2ccc(C)cc2)c(=O)c2c1c1ccccc1n2C	0	0	0	0	0	0	-
CC(OC(=O)Cc1ccccc1F)C(=O)Nc1ccc(Cl)cn1 (configuration not stated)	-	0	-	-	-	-	-
CC(c1ccco1)N(C(=O)c1cc(Cl)cc(Cl)c1)c1ccccn1 (configuration not stated)	0	0	0	0	0	0	-

High-throughput results deposited in PubChem BioAssay by several laboratories.
